Screening results from PubChem BioAssay.
Most compounds without a hit are left out; they make up all but 3.8% or so of the library.
Kir21 block: inhibitors of mouse Kir2.1 inward-rectifier potassium channel | Inward rectifier potassium channel 2 (Mus musculus), P35561 | AID 1672, 2009 | HEK293-Kir2.1, FluxOR thallium flux fluorescence; active compounds read low | B-score at 10 µM | 310,000 tested, 0.85% active;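 active = fluorescence ratio B-score at or below minus 3 SD of library scores, with starting-brightness B-score within 2 SD, cut at about -4.2 in these data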;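 also: channel flux triggered by added potassium and thallium sulfate stimulus; B-score of peak minus minimum fluorescence over baseline after thallium stimulus; more negative B-score means stronger Kir2.1 block with less thallium influx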
hERG protect: hERG rescue from dofetilide block, primary screen, cell-based, CHO-hERG, FluxOR thallium flux, dofetilide IC70; dofetilide IC70 present; activation (rescue from dofetilide block), less the hit threshold, % at 10 µM; 310,000 tested, 0.51% active; AID 1511, 2009;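 active = activation above the mean of controls blocked by dofetilide plus 5 SD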;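 also: thallium influx through hERG after potassium depolarization seen as dye fluorescence rise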
KCNK9 block: KCNK9 potassium channel inhibitors, primary screen, HEK293 cells, thallium flux. Potassium channel subfamily K member 9 (Homo sapiens), Q9NPC2. FluxOR thallium flux fluorescence; active compounds read low. B-score at 10 µM. 310,000 tested, 1.2% active. AID 488922, 2010;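 active = ratio B-score over 3 SD below the library mean, with starting fluorescence within 5 SD of its mean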;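 also: negative B-score means less thallium flux so channel inhibition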
KCNQ1 pot: potentiators or activators of KCNQ1 channel, primary screen, cell-based, thallium flux, high-throughput. AID 2648, 2010. CHO-K1 KCNQ1, thallium flux FluxOR fluorescence; active compounds read high. B-score at 10 µM. Potassium voltage-gated channel subfamily KQT member 1 (Homo sapiens), P51787. 310,000 tested, 0.35% active;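 active = fluorescence ratio B-score, a plate-corrected score, at least three library SD, with initial intensity B-score within 5 SD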
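Assay system: stable KCNQ1 CHO-K1 line; medium: assay buffer, equal DMSO in all wells; timing: 90 min dye loading and 20 min compound exposure, both at room temperature; technique: kinetic FluxOR thallium fluorescence, 10-s 1-Hz baseline, 110-s post-stimulus read; read-out basis: B score of baseline-normalized fluorescence ratio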
KCNK3 inh: human KCNK3 channel inhibitors, primary screen, CHO cells, FluxOR thallium flux, B-score; FluxOR fluorescence; active compounds read low; B-score at 10 µM; 340,000 tested, 0.84% active; AID 602410, 2012; Potassium channel subfamily K member 3 (Homo sapiens), O14649;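 active = B-score under library mean minus 4 SD, starting fluorescence ratio at most library mean plus 5 SD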;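 also: more negative B-score means stronger inhibition of thallium flux through KCNK3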
Target sequence (O14649 whole entry, looked up): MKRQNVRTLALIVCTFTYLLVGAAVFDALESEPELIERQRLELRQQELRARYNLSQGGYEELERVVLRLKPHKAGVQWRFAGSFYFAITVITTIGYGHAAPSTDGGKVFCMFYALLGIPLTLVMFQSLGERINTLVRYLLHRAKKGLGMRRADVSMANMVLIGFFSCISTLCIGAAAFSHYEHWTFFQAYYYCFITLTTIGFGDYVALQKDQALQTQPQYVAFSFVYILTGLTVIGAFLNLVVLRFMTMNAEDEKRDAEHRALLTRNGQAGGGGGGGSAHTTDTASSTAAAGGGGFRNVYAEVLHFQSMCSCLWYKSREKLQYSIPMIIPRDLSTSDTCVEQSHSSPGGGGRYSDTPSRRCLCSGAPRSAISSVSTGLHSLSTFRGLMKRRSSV
KCNQ1 inh: inhibitors of human KCNQ1 channel, primary screen, cell-based, thallium flux, high-throughput | Potassium voltage-gated channel subfamily KQT member 1 (Homo sapiens), P51787 | B-score at 10 µM | CHO-K1 KCNQ1, FluxOR thallium flux fluorescence; active compounds read high | 310,000 tested, 1.3% active | AID 2642, 2010;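 active = compounds whose thallium flux B-score, printed positive for inhibition, exceeds three library SD while starting fluorescence stays within three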;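 also: channel opened by potassium depolarization with thallium stimulus after 20 min compound exposure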
The depositor's hits bear a star; i = inactive; nt = no result given.

SMILES	Kir21 block	hERG protect	KCNK9 block	KCNQ1 pot	KCNK3 inh	KCNQ1 inh
Cc1c(Br)c([N+](=O)[O-])nn1C(C)C(=O)N1CCc2ccccc2C1 (stereo not drawn)	-2.4	-7	i	i	i	i
CC1=NN(c2nc(-c3ccc(C)cc3)cs2)C(=O)C1N=Nc1cccc(O)c1 (stereo not drawn)	-0.71	-20	i	i	i	i
Cc1cc(Cl)ccc1NC(=S)NCCC(c1ccccc1)c1ccccc1	0.07	-13	i	i	i	11*
CC(/C=N/n1c(-c2ccc(C)cc2)n[nH]c1=S)=C\c1ccco1	-0.85	-6	i	10*	i	i
COc1ccc(NS(=O)(=O)c2ccc3ccccc3c2)c2ncccc12	-0.7	5.7*	i	11*	i	i
NNC(=O)CCc1ccc(S(=O)(=O)N2CCOCC2)cc1	0.04	-11	i	i	i	i
COc1ccc(S(=O)(=O)n2nc(OC(=O)c3ccccc3Br)cc2N)cc1	0.96	-9	i	i	-9.1*	i
Cc1ccc(C)c(NC(=S)NCCc2ccc(F)cc2)c1	-4.5*	-4	i	i	i	i
CCN(CC)CCN(C(=O)c1ccc2c(c1)CCCC2)c1nc2ccc(F)cc2s1	1.1	-25	i	i	i	i
COc1ccc(OC)c(NC(=O)COC(=O)CCc2ccc(S(=O)(=O)N3CCOCC3)cc2)c1	nt	nt	nt	nt	i	nt
COc1ccc(NC(=O)CSc2nccn2-c2ccccc2)c(OC)c1	-0.55	-7	i	i	i	i
COC(=O)c1cc(-c2cccc(OC)c2)on1	0.02	7.2*	i	i	i	i
CN(C)S(=O)(=O)c1cc(NC(=O)CSc2nn(-c3ccc(Cl)cc3)c(=S)s2)ccc1Cl	-0.07	-12	i	i	i	i
Fc1cccc(/C=N/NC(=S)Nc2ccccc2Cl)c1	-0.57	6.8*	i	i	i	i
CC(=O)OCC1O[C@@H](O[C@@H]2C[C@H]3C(C)(C)[C@H](OC(C)=O)CC[C@]3(C)[C@H]3CC[C@]45C[C@]4(CC[C@H]5[C@@H](C)C[C@@H](O)[C@H](O)C(C)(C)O)[C@@]32C)[C@H](O)[C@@H](O)[C@@H]1O (stereo partly drawn)	0.35	6.5*	i	i	nt	i
O=C(CSc1nncs1)Nc1nnc(-c2ccccc2)o1	0.88	-4	i	i	i	i
Cc1ccc(S(=O)(=O)N2CCC(=O)N(CCOCc3cccc(F)c3)CC2)cc1	1.1	-10	i	i	i	i
Cc1cc(OCc2nn[nH]n2)c2c(C)c(Cc3ccccc3)c(=O)oc2c1	0.72	-5	i	i	i	i
Cc1ccc(C(=O)OC(C)C(=O)c2cc(C)c(C)cc2C)o1 (stereo not drawn)	0.09	-11	i	i	i	i
O=C(Nc1ccc(Cl)c(C(F)(F)F)c1)NC1CC2CCCC(C1)N2Cc1ccccc1 (stereo not drawn)	1.1	-30	i	i	nt	13*
COc1ccccc1N(Cc1ccccc1)S(=O)(=O)c1cccc(C(=O)Nc2ccc(C)cn2)c1	-0.91	-18	i	i	i	6*
O=C(N/N=C\c1c(O)ccc2ccccc12)c1ccc(S(=O)(=O)N2CCCCC2)cc1	-2.4	-15	i	i	i	6*
Cc1cccc(C)c1NC(=S)N(C)CCc1ccccn1	0.65	-7	i	i	i	i
COc1cc(-c2cc(C(=O)Nc3c(Cl)cc(Cl)cc3Cl)c3ccccc3n2)cc(OC)c1OC	-0.97	-13	i	i	i	7*
CNC(=O)c1sccc1SCc1ccc(Cl)cc1Cl	-5.2*	-13	i	i	i	i
COC(=O)c1sc(NC(=S)NNC(=O)c2c(Br)c(C)nn2C)c(C(=O)OC)c1C	0.46	-11	i	i	i	6*
COc1ccc(CNCc2cccc(OC)c2OC)cc1Br	-5*	-19	i	i	i	i
O=C(Nc1nc(-c2ccccc2)cs1)c1ccc(N2CCOCC2)c([N+](=O)[O-])c1	-1.5	-10	i	i	i	7*
